Measured values as given in ChEMBL document CHEMBL3865784 (Eur J Med Chem, 2016).

Key:
[1] = Cytotoxicity against NQO1-deficient human PBMC assessed as reduction in cell viability after 72 hrs by MTT assay; format: toxicity, cell-based; details: pbmc
V79 [2] = experiment: Selectivity index, ratio of IC50 for NQO1-deficient chinese hamster V79 cells to IC50 for human MDA-MB-435 cells overexpressing NQO1
Summary of the method: (§1)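 Selectivity index is IC50 in the normal cells divided by IC50 in the cancer line. Normal cells: V79 and L929 in DMEM, PBMC in RPMI with phytohaemagglutinin. Cancer lines in RPMI with 10% FBS, seeded at 0.1 × 10^6 (HL-60) or 0.7 × 10^5 cells/well (solid tumors). Absorbance 550 nm; nonlinear regression.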

[3] = Cytotoxicity against human HCT116 cells expressing NQO1 assessed as reduction in cell viability after 72 hrs by MTT assay; format: functional, cell-based; details: HCT-116, 72 h
Summary of the method: (§2)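 Cancer lines from NCI, grown in RPMI 1640 with 10% FBS, 2 mM L-glutamine, penicillin/streptomycin, 37 °C, 5% CO2; seeded 0.1 × 10^6 cells/well (HL-60) or 0.7 × 10^5 cells/well (solid tumours). Compounds in DMSO, final 0.1% v/v; DMSO vehicle as negative control.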

HL-60 [4] = experiment: Selectivity index, ratio of IC50 for NQO1-deficient human PBMC to IC50 for NQO1-deficient human HL60 cells; summary of the method: as §1
[5] = Cytotoxicity against human MDA-MB-435 cells overexpressing NQO1 assessed as reduction in cell viability after 72 hrs by MTT assay; format: functional, cell-based; details: MDA-MB-435, 72 h; summary of the method: as §2
[6] = Cytotoxicity against human SF295 cells overexpressing NQO1 assessed as reduction in cell viability after 72 hrs by MTT assay; format: functional, cell-based; details: SF-295, 72 h
L929 [7] = experiment: Selectivity index, ratio of IC50 for NQO1-deficient mouse L929 cells to IC50 for NQO1-deficient human HL60 cells; format: functional; summary of the method: as §1
[8] = Cytotoxicity against human OVCAR8 cells overexpressing NQO1 assessed as reduction in cell viability after 72 hrs by MTT assay; format: functional, cell-based; details: OVCAR-8, 72 h; summary of the method: as §2
HL-60 [9] = experiment: Selectivity index, ratio of IC50 for NQO1-deficient chinese hamster V79 cells to IC50 for NQO1-deficient human HL60 cells; format: functional; summary of the method: as §1
Mus musculus = species on record: Mus musculus; experiment: Cytotoxicity against NQO1-deficient mouse L929 cells assessed as reduction in cell viability after 72 hrs by MTT assay; format: toxicity, cell-based; details: l929
[10] = Cytotoxicity against NQO1-deficient human HL60 cells assessed as reduction in cell viability after 72 hrs by MTT assay; format: functional, cell-based; details: HL-60, 72 h; summary of the method: as §2
L929 [11] = experiment: Selectivity index, ratio of IC50 for NQO1-deficient mouse L929 cells to IC50 for human MDA-MB-435 cells overexpressing NQO1; summary of the method: as §1
L929 [12] = experiment: Selectivity index, ratio of IC50 for NQO1-deficient mouse L929 cells to IC50 for human SF295 cells overexpressing NQO1; summary of the method: as §1
[13] = Selectivity index, ratio of IC50 for NQO1-deficient human PBMC to IC50 for human MDA-MB-435 cells overexpressing NQO1; summary of the method: as §1
SF-295 [14] = experiment: Selectivity index, ratio of IC50 for NQO1-deficient chinese hamster V79 cells to IC50 for human SF295 cells overexpressing NQO1; summary of the method: as §1
[15] = Cytotoxicity against human PC3 cells overexpressing NQO1 assessed as reduction in cell viability after 72 hrs by MTT assay; format: functional, cell-based; details: PC-3, 72 h
[16] = Cytotoxicity against NQO1-deficient chinese hamster V79 cells assessed as reduction in cell viability after 72 hrs by MTT assay; format: toxicity, cell-based, Cricetulus griseus; details: v79
L929 [17] = experiment: Selectivity index, ratio of IC50 for NQO1-deficient mouse L929 cells to IC50 for human OVCAR8 cells overexpressing NQO1; summary of the method: as §1
OVCAR-8 [18] = experiment: Selectivity index, ratio of IC50 for NQO1-deficient human PBMC to IC50 for human OVCAR8 cells overexpressing NQO1
Summary of the method: as §1, with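 “line. All IC50s come from 72 h MTT assays.” for “line.”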

SF-295 [19] = experiment: Selectivity index, ratio of IC50 for NQO1-deficient human PBMC to IC50 for human SF295 cells overexpressing NQO1; summary of the method: as §1
V79 [20] = experiment: Selectivity index, ratio of IC50 for NQO1-deficient chinese hamster V79 cells to IC50 for human PC3 cells overexpressing NQO1; summary of the method: as §1
PC-3 = experiment: Selectivity index, ratio of IC50 for NQO1-deficient human PBMC to IC50 for human PC3 cells overexpressing NQO1; summary of the method: as §1
OVCAR-8 [21] = experiment: Selectivity index, ratio of IC50 for NQO1-deficient chinese hamster V79 cells to IC50 for human OVCAR8 cells overexpressing NQO1
Summary of the method: as §1, with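 “line. All IC50s come from 72 h MTT assays.” for “line.”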

L929 [22] = experiment: Selectivity index, ratio of IC50 for NQO1-deficient mouse L929 cells to IC50 for human PC3 cells overexpressing NQO1; summary of the method: as §1

| SMILES | IC50 [1] [µM] | IC50 [3] [µM] | IC50 [5] [µM] | IC50 [6] [µM] | Ratio IC50 (L929 [7]) | IC50 [8] [µM] | Ratio IC50 (HL-60 [9]) | IC50 (Mus musculus) [µM] | IC50 [10] [µM] | Ratio IC50 (L929 [12]) | IC50 [15] [µM] | IC50 [16] [µM] | also measured |
| --- | --- | --- | --- | --- | --- | --- | --- | --- | --- | --- | --- | --- | --- |
| CC1(C)CC(Nc2cccc(-c3cn(C[Se]c4ccccc4)nn3)c2)C2=C(O1)C(=O)c1ccccc1C2=O (configuration not stated) | 4.16 | 4.9 | 1.49 | 1.88 | 1.6 | 3.09 | 1.8 | 3.3 | 2 | 1.7 | 2.6 | 3.65 | Ratio IC50 (V79 [2]): 2.4; Ratio IC50 (HL-60 [4]): 2; Ratio IC50 (L929 [11]): 2.2; Ratio IC50 [13]: 2.8; Ratio IC50 (SF-295 [14]): 1.9 |
| CC1(C)OC2=C(C(=O)c3ccccc3C2=O)C1N=[N+]=[N-] (configuration not stated) | 3.16 | 3.3 | 2.52 | 3.04 | – | 3.53 | – | 3.68 | 2.23 | – | 4.09 | – | – |
| C#Cc1cccc(NC2C3=C(OC2(C)C)C(=O)c2ccccc2C3=O)c1 (configuration not stated) | 6.46 | 4.6 | 3.93 | > 14.6 | – | 7.13 | – | – | 2.59 | – | 5.15 | 6.06 | – |
| CC1(C)CC(N=[N+]=[N-])C2=C(O1)C(=O)c1ccccc1C2=O (configuration not stated) | 6.11 | 2.96 | 2.72 | – | 2.4 | 1.48 | 2.2 | 4.13 | 1.66 | 2 | 2.15 | 3.67 | Ratio IC50 (L929 [17]): 2.7; Ratio IC50 (HL-60 [4]): 3.6; Ratio IC50 (OVCAR-8 [18]): 4.1; Ratio IC50 (SF-295 [14]): 1.7; Ratio IC50 (SF-295 [19]): 2.9 |
| CC1(C)CC(n2cc(C[Se]c3ccccc3)nn2)C2=C(O1)C(=O)c1ccccc1C2=O (configuration not stated) | 4.45 | 2.24 | – | 4.2 | – | 2.55 | – | – | 5.46 | – | 3.89 | – | – |
| O=C1C2=C(C(=O)c3ccccc31)[C@H](c1cccc3ccccc13)[C@@H](n1cc(C[Se]c3ccccc3)nn1)CO2 | > 8.67 | > 8.67 | > 8.67 | > 8.67 | – | > 8.67 | – | > 8.67 | > 8.67 | – | > 8.67 | > 8.67 | – |
| O=C1C2=C(OC(Cn3cc(C[Se]c4ccccc4)nn3)C2)C(=O)c2ccccc21 (configuration not stated) | 2.8 | 2.42 | 0.62 | 0.98 | 2.6 | 0.91 | 2.4 | 2.15 | 0.82 | 2.1 | 1.4 | 2.02 | Ratio IC50 (L929 [17]): 2.3; Ratio IC50 (V79 [2]): 3.2; Ratio IC50 (V79 [20]): 1.4; Ratio IC50 (OVCAR-8 [18]): 3; Ratio IC50 (PC-3): 2; Ratio IC50 (OVCAR-8 [21]): 2.2; Ratio IC50 (L929 [11]): 3.4; Ratio IC50 [13]: 4.5; Ratio IC50 (SF-295 [19]): 2.8; Ratio IC50 (L929 [22]): 1.5 |
| O=C1C2=C(C(=O)c3ccccc31)[C@H](c1ccccc1)[C@@H](n1cc(C[Se]c3ccccc3)nn1)CO2 | – | 7.22 | 6.82 | 5.58 | – | – | – | 7.16 | 8.26 | – | 7.79 | 6.74 | – |
| C#Cc1cccc(NC2CC(C)(C)OC3=C2C(=O)c2ccccc2C3=O)c1 (configuration not stated) | > 14 | > 14 | > 14 | > 14 | – | > 14 | – | > 14 | > 14 | – | > 14 | > 14 | – |
